Source: ChEMBL document CHEMBL1914423, “New imidazo[2,1-b]thiazole derivatives: synthesis, in vitro anticancer evaluation, and in silico studies” (Eur J Med Chem, 2011)

test system: U-251; assay: Anticancer activity against human U251 cells assessed as cell growth at 10^-5 M after 48 hrs by SRB assay; assay type: functional; details: U-251, 48 h, read-out: Activity
In short: (§1)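 NCI-60 single-dose screen: cells in RPMI 1640 with 5% FBS and 2 mM L-glutamine, plated at 5000–40,000 cells/well by doubling time, and preincubated 24 h at 37 °C. Compound given at one concentration from DMSO stock. Cells TCA-fixed and SRB-stained, absorbance at 515 nm. Percent growth relative to time-zero and untreated controls; inhibition % = 100 − growth %.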

| Compound | growth at 10 µM |
| --- | --- |
| COc1cccc(-c2nc3sccn3c2-c2ccnc(NCCNC(=O)c3cccc(C(F)(F)F)c3)n2)c1 | 74.5% |

test system: LOX IMVI; assay: Anticancer activity against human LOXIMVI cells assessed as cell growth at 10^-5 M after 48 hrs by SRB assay; assay type: functional; details: read-out: Activity
In short: (§2)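 NCI-60 single-dose screen at one concentration. Cells grown in RPMI 1640 with 5% FBS and 2 mM L-glutamine, plated at 5000–40,000 cells/well, and pre-incubated 24 h at 37 °C in 5% CO2 before DMSO-dissolved drug was added. Cells fixed with TCA, SRB-stained, absorbance read at 515 nm. Percent growth calculated against time-zero and untreated control plates.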

| Compound | growth at 10 µM |
| --- | --- |
| COc1cccc(-c2nc3sccn3c2-c2ccnc(NCCNC(=O)c3cccc(C(F)(F)F)c3)n2)c1 | 54.7% |

test system: Malme-3M; assay: Anticancer activity against human MALME-3M cells assessed as cell growth at 10^-5 M after 48 hrs by SRB assay; assay type: functional; details: read-out: Activity; in short: as §2

| Compound | growth at 10 µM |
| --- | --- |
| COc1cccc(-c2nc3sccn3c2-c2ccnc(NCCNC(=O)c3cccc(C(F)(F)F)c3)n2)c1 | 50.8% |

test system: SK-MEL-2; assay: Anticancer activity against human SK-MEL-2 cells assessed as cell growth at 10^-5 M after 48 hrs by SRB assay; assay type: functional; details: SK-MEL-2, 48 h, read-out: Activity

| Compound | growth at 10 µM |
| --- | --- |
| COc1cccc(-c2nc3sccn3c2-c2ccnc(NCCNC(=O)c3cccc(C(F)(F)F)c3)n2)c1 | 77% |

test system: OVCAR-3; assay: Anticancer activity against human OVCAR3 cells assessed as cell growth at 10^-5 M after 48 hrs by SRB assay; assay type: functional; details: OVCAR-3, 48 h, read-out: Activity

| Compound | growth at 10 µM |
| --- | --- |
| COc1cccc(-c2nc3sccn3c2-c2ccnc(NCCNC(=O)c3cccc(C(F)(F)F)c3)n2)c1 | 76% |

test system: OVCAR-5; assay: Anticancer activity against human OVCAR5 cells assessed as cell growth at 10^-5 M after 48 hrs by SRB assay; assay type: functional; details: OVCAR-5, 48 h, read-out: Activity

| Compound | growth at 10 µM |
| --- | --- |
| COc1cccc(-c2nc3sccn3c2-c2ccnc(NCCNC(=O)c3cccc(C(F)(F)F)c3)n2)c1 | 97.8% |

test system: OVCAR-8; assay: Anticancer activity against human OVCAR8 cells assessed as cell growth at 10^-5 M after 48 hrs by SRB assay; assay type: functional; details: OVCAR-8, 48 h, read-out: Activity

| Compound | growth at 10 µM |
| --- | --- |
| COc1cccc(-c2nc3sccn3c2-c2ccnc(NCCNC(=O)c3cccc(C(F)(F)F)c3)n2)c1 | 40.5% |

test system: SK-OV-3; assay: Anticancer activity against human SKOV3 cells assessed as cell growth at 10^-5 M after 48 hrs by SRB assay; assay type: functional; details: SK-OV-3, 48 h, read-out: Activity

| Compound | growth at 10 µM |
| --- | --- |
| COc1cccc(-c2nc3sccn3c2-c2ccnc(NCCNC(=O)c3cccc(C(F)(F)F)c3)n2)c1 | 81.1% |

test system: 786-0; assay: Anticancer activity against human 786-0 cells assessed as cell growth at 10^-5 M after 48 hrs by SRB assay; assay type: functional; details: 786-0, 48 h, read-out: Activity; in short: as §2

| Compound | growth at 10 µM |
| --- | --- |
| COc1cccc(-c2nc3sccn3c2-c2ccnc(NCCNC(=O)c3cccc(C(F)(F)F)c3)n2)c1 | 76% |

test system: A498; assay: Anticancer activity against human A498 cells assessed as cell growth at 10^-5 M after 48 hrs by SRB assay; assay type: functional; details: A498, 48 h, read-out: Activity; in short: as §2

| Compound | growth at 10 µM |
| --- | --- |
| COc1cccc(-c2nc3sccn3c2-c2ccnc(NCCNC(=O)c3cccc(C(F)(F)F)c3)n2)c1 | 63.5% |

test system: ACHN; assay: Anticancer activity against human ACHN cells assessed as cell growth at 10^-5 M after 48 hrs by SRB assay; assay type: functional; details: read-out: Activity; in short: as §2

| Compound | growth at 10 µM |
| --- | --- |
| COc1cccc(-c2nc3sccn3c2-c2ccnc(NCCNC(=O)c3cccc(C(F)(F)F)c3)n2)c1 | 49.5% |

test system: UO-31; assay: Anticancer activity against human UO31 cells assessed as cell growth at 10^-5 M after 48 hrs by SRB assay; assay type: functional; details: UO-31, 48 h, read-out: Activity; in short: as §1

| Compound | growth at 10 µM |
| --- | --- |
| COc1cccc(-c2nc3sccn3c2-c2ccnc(NCCNC(=O)c3cccc(C(F)(F)F)c3)n2)c1 | 39.5% |

test system: DU-145; assay: Anticancer activity against human DU145 cells assessed as cell growth at 10^-5 M after 48 hrs by SRB assay; assay type: functional; details: DU-145, 48 h, read-out: Activity; in short: as §2

| Compound | growth at 10 µM |
| --- | --- |
| COc1cccc(-c2nc3sccn3c2-c2ccnc(NCCNC(=O)c3cccc(C(F)(F)F)c3)n2)c1 | 67.7% |

test system: MCF7; assay: Anticancer activity against human MCF7 cells assessed as cell growth at 10^-5 M after 48 hrs by SRB assay; assay type: functional; details: MCF7, 48 h, read-out: Activity; in short: as §2

| Compound | growth at 10 µM |
| --- | --- |
| COc1cccc(-c2nc3sccn3c2-c2ccnc(NCCNC(=O)c3cccc(C(F)(F)F)c3)n2)c1 | 78.8% |

test system: MDA-MB-231; assay: Anticancer activity against human MDA-MB-231 cells assessed as cell growth at 10^-5 M after 48 hrs by SRB assay; assay type: functional; details: MDA-MB-231, 48 h, read-out: Activity; in short: as §2

| Compound | growth at 10 µM |
| --- | --- |
| COc1cccc(-c2nc3sccn3c2-c2ccnc(NCCNC(=O)c3cccc(C(F)(F)F)c3)n2)c1 | 77.6% |

test system: BT-549; assay: Anticancer activity against human BT549 cells assessed as cell growth at 10^-5 M after 48 hrs by SRB assay; assay type: functional; details: BT-549, 48 h, read-out: Activity; in short: as §2

| Compound | growth at 10 µM |
| --- | --- |
| COc1cccc(-c2nc3sccn3c2-c2ccnc(NCCNC(=O)c3cccc(C(F)(F)F)c3)n2)c1 | 78.1% |

test system: T47D; assay: Anticancer activity against human T47D cells assessed as cell growth at 10^-5 M after 48 hrs by SRB assay; assay type: functional; details: read-out: Activity; in short: as §1

| Compound | growth at 10 µM |
| --- | --- |
| COc1cccc(-c2nc3sccn3c2-c2ccnc(NCCNC(=O)c3cccc(C(F)(F)F)c3)n2)c1 | 46.7% |
